≈ marks a conversion by molar mass, not a printed value. Calls of active or inactive are those of the source. The calls are words filed in the database; no cut-off is given here.
Columns and labels:
[1] = system: Mycobacterium tuberculosis; test: microbe, parasite or virus in culture; format: functional; details: H37Ra
[2] = system: Mycobacterium tuberculosis; test: Antimycobacterial activity against Mycobacterium tuberculosis H37Ra at 10 uM; format: functional, organism-based
[3] = molecular target: T1, Bifunctional epoxide hydrolase 2 (Homo sapiens, UniProt P34913);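 further: recombinant enzyme with CMNPC substrate, fluorescence readout of 6-methoxy-2-naphthaldehyde formed over a 10 min reaction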
T1 sequence (P34913 whole entry): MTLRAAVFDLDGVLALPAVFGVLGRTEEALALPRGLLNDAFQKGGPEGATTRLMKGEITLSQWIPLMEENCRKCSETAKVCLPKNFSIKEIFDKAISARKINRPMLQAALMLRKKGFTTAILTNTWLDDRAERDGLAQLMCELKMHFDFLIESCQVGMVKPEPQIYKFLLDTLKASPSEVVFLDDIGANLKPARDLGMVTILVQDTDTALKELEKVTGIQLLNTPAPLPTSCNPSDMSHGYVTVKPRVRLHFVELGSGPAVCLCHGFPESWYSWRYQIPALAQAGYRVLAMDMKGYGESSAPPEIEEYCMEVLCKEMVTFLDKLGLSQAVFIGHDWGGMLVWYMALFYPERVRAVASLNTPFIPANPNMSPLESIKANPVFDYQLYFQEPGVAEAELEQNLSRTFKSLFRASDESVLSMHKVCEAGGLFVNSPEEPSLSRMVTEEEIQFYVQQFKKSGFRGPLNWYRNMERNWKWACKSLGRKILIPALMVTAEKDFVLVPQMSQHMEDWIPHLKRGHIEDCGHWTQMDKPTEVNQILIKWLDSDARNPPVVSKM

[4] = system: Mycobacterium tuberculosis; test: Antimycobacterial activity against Mycobacterium tuberculosis H37Ra infected in gamma interferon-knockout mouse assessed as reduction in lung CFU load at 150 mg/kg, po BID dosage beginning at 15 post infection for 9 days (reference value: 8.86 +/- 0.02 log10CFU); format: functional
[5] = system: Mycobacterium tuberculosis; test: Antimycobacterial activity against Mycobacterium tuberculosis H37Ra infected in gamma interferon-knockout mouse assessed as reduction in spleen CFU load at 150 mg/kg, po BID dosage beginning at 15 post infection for 9 days (reference value: 7.30 +/- 0.09 log10CFU); format: functional
[6] = Drug uptake in mouse serum at 140 mg/kg, po administered in 30% Captisol measured after 2 hrs by LC-MS/MS analysis; format: ADME, organism-based; set-up: dose 140 mg/kg, route oral; details: read-out: Drug uptake
How it was run: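 Non-genetically modified mice were dosed at 140 mg/kg in 30% Captisol by gavage. Blood was clotted for at least 1 h and spun at ~3000g for 15 min, and serum was frozen at −70°C. Serum was diluted 4:1 with methanol containing warfarin (final 5 μM) as internal standard and centrifuged. Samples were quantified by LC/MS against a 7-point calibration curve.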

[7] = system: Mycobacterium tuberculosis; test: Inhibition of Mycobacterium tuberculosis epoxide hydrolase E expressed in Escherichia coli BL21AI cells using cyano(6-methoxy-2-napthalenyl)methyl[(2,3)-3-phenyloxiranyl] methyl ester carbonate as substrate at 10 nM preincubated for 10 mins before substrate addition measured after 30 mins by spectrofluorometric analysis
[8] = mycobacterium tuberculosis h37ra, cytosol, 5 µM

SMILES	MIC [1] [µg/mL]	IC50 [3] [nM]	further results
O=C(NC12CC3CC(CC(C3)C1)C2)N[C@H]1CC[C@H](OC(=O)c2ccccc2)CC1	> 79	1	Activity [2]: inactive
COC(=O)c1ccc(NC(=O)NC2CCCCCC2)cc1	3.63 (≈ 12.5 µM)	12.3	Activity [2]: inactive
COC(=O)c1ccc(NC(=O)NC23CC4CC(CC(C4)C2)C3)cc1O	1.1 (≈ 3.19 µM)	–	Activity [2]: inactive; log10cfu [4]: 8.77; log10cfu [5]: 7.31; concentration at 2 h [6]: 3000 nM
CC(C)(C)c1ccc(NC(=O)NC2CCCCC2)cc1	1.72 (≈ 6.27 µM)	3.9	–
CCOCCOCC(OC(=O)CCCNC(=O)NC12CC3CC(CC(C3)C1)C2)c1ccccc1 (stereo unspecified)	95 (≈ 201 µM)	4.2	–
CCOC(=O)C(F)(F)Oc1ccc(NC(=O)NC23CC4CC(CC(C4)C2)C3)cc1	1.28 (≈ 3.13 µM)	0.8	–
O=C(Nc1cccc(C(=O)c2ccccc2)c1)NC12CC3CC(CC(C3)C1)C2	4.68 (≈ 12.5 µM)	2.7	–
CC(C)c1ccc(NC(=O)NCC2CCCCC2)cc1	1.72 (≈ 6.27 µM)	1.1	–
CCCC(C)OCCOCCOCCCCCNC(=O)NC12CC3CC(CC(C3)C1)C2 (stereo unspecified)	> 91	6.2	–
O=C(NC12CC3CC(CC(C3)C1)C2)N[C@H]1CC[C@@H](OC2CCCCC2)CC1	> 75	1.6	–
O=C(Nc1ccc(Oc2ccccc2)cc1)NC12CC3CC(CC(C3)C1)C2	0.1 (≈ 0.276 µM)	0.5	–
O=C(Nc1cccc(C(=O)Nc2ccc(N3CCOCC3)cc2)c1)NC12CC3CC(CC(C3)C1)C2	> 95	74.2	–
O=C(NCCCN1CCOCC1)NC12CC3CC(CC(C3)C1)C2	> 64	610	–
O=C(Nc1ccc(OCCN2CCOCC2)cc1Cl)NC12CC3CC(CC(C3)C1)C2	> 87	2.4	–
COCCOCCCCCNC(=O)NC12CC3CC(CC(C3)C1)C2	68 (≈ 201 µM)	12.1	–
O=C(Nc1ccc(OCCCN2CCOCC2)cc1)NC12CC3CC(CC(C3)C1)C2	> 17	–	inhibition [7]: 19%; Drug uptake [8]: 103 ng

SMILES	MIC [1] [µg/mL]	IC50 [3] [nM]	further results
O=C(NC1CCCC(C(=O)N2CCOCC2)C1)NC12CC3CC(CC(C3)C1)C2 (stereo unspecified)	> 81	8.2	–
O=C(Nc1cccc(C(=O)O)c1)NC12CC3CC(CC(C3)C1)C2	7.8 (≈ 24.8 µM)	–	Activity [2]: Active
COCC(=O)c1ccc(O[C@H]2CC[C@@H](NC(=O)NC34CC5CC(CC(C5)C3)C4)CC2)cc1	5.51 (≈ 12.5 µM)	3.8	–
CCCCCCc1ccc(NC(=O)NC2CCCCC2)cc1	1.89 (≈ 6.25 µM)	1.8	–
O=C(Nc1cccc(C(=O)NCC2CN(Cc3ccccc3)CCO2)c1)NC12CC3CC(CC(C3)C1)C2 (stereo unspecified)	> 101	13.6	–
O=C(NC12CC3CC(CC(C3)C1)C2)N[C@H]1CC[C@H](Oc2ccc(C(F)(F)F)cn2)CC1	> 88	4.8	–
CCOC(=O)c1ccc(O[C@H]2CC[C@@H](NC(=O)NC34CC5CC(CC(C5)C3)C4)CC2)cc1	8.3 (≈ 18.8 µM)	1.6	–
O=C(NCC1CCCCC1)Nc1cccc(Cl)c1	1.67 (≈ 6.26 µM)	2.6	–
CSc1ccc(NC(=O)NC23CC4CC(CC(C4)C2)C3)cc1	1.5 (≈ 4.74 µM)	1.6	–
O=C(Nc1ccc(CC(=O)c2ccccc2)cc1)NC12CC3CC(CC(C3)C1)C2	2.43 (≈ 6.25 µM)	4.7	–
O=C(Nc1ccc(OCCOCCOCC(F)(F)F)cc1)NC12CC3CC(CC(C3)C1)C2	11 (≈ 24.1 µM)	3.3	–
COC(=O)c1ccc(NC(=O)NC2C3CC4CC(C3)CC2C4)cc1O (stereo unspecified)	0.1 (≈ 0.29 µM)	–	log10cfu [4]: 8.74; log10cfu [5]: 7.33
C=CCO[C@H]1CC[C@@H](NC(=O)NC23CC4CC(CC(C4)C2)C3)CC1	> 66	1.3	–
O=C(Nc1cccc(C(F)(F)F)c1)NC12CC3CC(CC(C3)C1)C2	0.8 (≈ 2.36 µM)	2.4	–
O=C(Nc1ccc(C(=O)c2ccccc2)cc1)NC12CC3CC(CC(C3)C1)C2	1.8 (≈ 4.81 µM)	1.6	–
O=C(Nc1cccc([N+](=O)[O-])c1)N[C@H]1CC[C@H](OCc2c(F)cccc2F)CC1	10.1 (≈ 25 µM)	90	–

Reference: ChEMBL document CHEMBL2029208 (Bioorg Med Chem, 2012)
